# According to publication PMC5039020 (Journal of Alzheimer's disease : JAD, 2013):
# Entries after “also recorded” stand apart in the source; their conditions may differ. Like-named read-outs stand apart in the source and are kept apart here.
# Legend:
# extracellular Aβ42 = assay: Extracellular Aβ42 ELISA capture assay in N2a-AβPP695 cell supernatants; assay type: cell-based; conditions: for effect on Aftin-5 induced extracellular Aβ42 production: N2a-AβPP695, compound together with 100 μM Aftin-5, 18 h; for effect on extracellular Aβ42 level/production: N2a-AβPP695, compound alone, various concentrations
# N2a = assay: Cell viability, MTS assay, N2a; assay type: cell-based; conditions: read-out: IC50, cell viability (MTS assay), viability assessed 24 h later
# How it was run: (§1)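 Each line was exposed to increasing concentrations of test compound, and viability was read 24 h later by MTS. 20 μL MTS reagent per 100 μL medium, 3 h at 37°C, 5% CO₂. Absorbance read at 490 and 630 nm. IC50 derived from dose-response curves.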
# N2a-AβPP695 = assay: Cell viability, MTS assay, N2a-AβPP695; assay type: cell-based; conditions: for IC50: read-out: IC50, cell viability (MTS assay), N2a-AβPP695, viability assessed 24 h later
# [1] = tested on: KinomeScan panel of 402/442 kinases; conditions: 402 kinases; cited from earlier work
# SH-SY5Y = assay: Cell viability, MTS assay, SH-SY5Y; assay type: cell-based; conditions: read-out: IC50, cell viability (MTS assay), viability assessed 24 h later
# HT22 = assay: Cell viability, MTS assay, HT22; assay type: cell-based; conditions: read-out: IC50, cell viability (MTS assay); HT22, viability assessed 24 h later
# How it was run: as §1
# [2] = tested on: intracellular Aβ38, Aβ40, and Aβ42; assay: Intracellular amyloids ELISA capture assay in N2a-AβPP695 cells; assay type: cell-based
# How it was run: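 2 × 10⁶ N2a-AβPP695 cells per T25 flask in 0.5% FBS medium overnight, then treated for 18 h. Cells washed, scraped into PBS with protease inhibitors, pelleted, lysed in 1% Nonidet P-40, sonicated, and spun at 14,000 rpm for 15 min at 4°C. Lysate supernatant assayed by 6E10-capture sandwich ELISA with biotinylated Aβ38, Aβ40 or Aβ42 antibodies. Values expressed as fold over untreated cells.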
# N2a-AβPP695 cells [3] = assay: Mitochondrial parameters in cultured cells; assay type: cell-based
# extracellular Aβ40 = assay: Extracellular Aβ40 ELISA capture assay in N2a-AβPP695 cell supernatants; assay type: cell-based; conditions: for IC50: read-out: IC50 Aβ40, N2a-AβPP695, GSI added 1 h before 100 μM Aftin-5, 18 h; for effect on extracellular Aβ40 in Aftin-5 treated cells: N2a-AβPP695, compound together with 100 μM Aftin-5, 18 h; for effect on extracellular Aβ40 level/production: N2a-AβPP695, compound alone, various concentrations
# extracellular Aβ38 = assay: Extracellular Aβ38 ELISA capture assay in N2a-AβPP695 cell supernatants; assay type: cell-based; conditions: for IC50: read-out: IC50 Aβ38, N2a-AβPP695, GSI added 1 h before 100 μM Aftin-5, 18 h; for effect on extracellular Aβ38 level: N2a-AβPP695, compound alone, various concentrations
# N2a-AβPP695 cells [4] = assay: Autophagy assessment, counting of LC3 foci by immunofluorescence; assay type: cell-based
# How it was run: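 Cells grown on glass coverslips, fixed in 4% paraformaldehyde, permeabilised with 50 μM digitonin, and stained with a monoclonal anti-LC3 antibody. Images taken with a 40× NA 0.85 objective. LC3 foci counted automatically by image analysis.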
# [5] = tested on: mitochondria isolated from N2a-AβPP695 cells; assay: Electron microscopy, ultrastructure of isolated mitochondria; conditions: 100 μM Aftin-5; 50 μM Calcium; 50 μM Calcium + CsA
# Animal toxicity = assay type: in vivo; conditions: per os doses up to 150 mg/kg daily for 20 days; data not shown
# [6] = tested on: KinomeScan panel of 402/442 kinases; assay: KinomeScan panel; assay type: binding; conditions: 10 μM
# N2a-AβPP695 cells [7] = assay: Electron microscopy, ultrastructure of mitochondria within cells; assay type: cell-based
# [8] = N2a-AβPP695, dose-response, 18 h
molecule,measurement,setting,value
Cn1cnc(N)c2ncnc1-2 [3-methyladenine],effect on Aftin-5 induced extracellular Aβ42 production,extracellular Aβ42,did not interfere
"CN(C)c1ncnc2nc[nH]c12 [Aftin N6DA, N6-dimethylaminopurine]",effect on extracellular Aβ42 level/production,extracellular Aβ42; 18 h,inactive
"CCC(CO)Nc1nc(N(C)Cc2ccccc2)c2ncn(C(C)C)c2n1 (centres unmarked) [Aftin-4, N^6-methyl-roscovitine]",IC50,N2a,100 µM
same,IC50,N2a-AβPP695,90 µM
same,interaction with kinases (KinomeScan),[1],no significant interaction
same,effect on extracellular Aβ42 level/production,extracellular Aβ42; 18 h,bell-shaped
same,IC50,SH-SY5Y,106 µM
same,IC50,HT22,74 µM
CC[C@H](CO)Nc1nc(N(C)c2ccccc2)c2ncn(C(C)C)c2n1 [Aftin-5],"effect on levels of intracellular Aβ38, Aβ40, and Aβ42","[2]; N2a-AβPP695, 100 μM Aftin-5, 18 h",did not modify
same,"mitochondrial parameters at the cellular level, control vs treated cells",N2a-AβPP695 cells [3],essentially undistinguishable
same,global respiration functions,N2a-AβPP695 cells [3]; 24 h,slight inhibition
same,IC50,N2a,178 µM
same,IC50,N2a-AβPP695,150 µM
same,cytotoxic effects on cells,"N2a-AβPP695; up to 100 μM, or longest exposure 6 days, data not shown",did not show any cytotoxic effects; also recorded: little cell toxicity
same,maximum increase of Aβ40 level,extracellular Aβ40; [8],40%
same,time after addition at which Aβ42 production reached a plateau,"extracellular Aβ42; N2a-AβPP695, 100 μM Aftin-5",about 12 h
same,effect on extracellular Aβ42 level/production,extracellular Aβ42; 18 h,linear up to the highest dose tested
same,increase of Aβ42 production (up to),extracellular Aβ42; [8],> 900%
same,decrease of Aβ38 level,extracellular Aβ38; [8],> 70%
same,effect on rapamycin-induced autophagy,N2a-AβPP695 cells [4],Neither Aftin-5 nor its inactive analog compound (2) impaired rapamycin-induced autophagy
same,"ultrastructure of isolated mitochondria (swelling, cristae remodeling)",[5],did not induce any swelling or cristae remodeling
same,IC50,SH-SY5Y,180 µM
same,animal toxicity,Animal toxicity,little
same,interaction with kinases (KinomeScan),[6],no interaction with any of the kinases
same,"ultrastructure of mitochondria within cells, 6 h","N2a-AβPP695 cells [7]; 100 μM, 6 h",little detectable effects
same,"ultrastructure of mitochondria within cells, 24 h","N2a-AβPP695 cells [7]; 100 μM, 24 h, reversible upon washing",partial mitochondrial swelling without disruption of cristae
same,IC50,HT22,194 µM
C[C@H](c1ccc(F)cc1CCCC(=O)O)N(c1cc(F)ccc1F)S(=O)(=O)c1ccc(Cl)cc1 [BMS 299897],IC50,extracellular Aβ40,0.056 µM
same,IC50,extracellular Aβ38,0.088 µM
C[C@H](NC(=O)Cc1cc(F)cc(F)c1)C(=O)NC(C(=O)OC(C)(C)C)c1ccccc1 (some centres unmarked) [DAPT],effect on levels of intracellular amyloids,"[2]; N2a-AβPP695, 1 μM compound in presence of 100 μM Aftin-5, 18 h",but not that of intracellular amyloids
same,effect on extracellular Aβ40 in Aftin-5 treated cells,extracellular Aβ40,down-regulated
same,IC50,extracellular Aβ40,0.062 µM
same,effect on Aftin-5 induced extracellular Aβ42 production,extracellular Aβ42,down-regulated
same,effect on extracellular Aβ38 / Aftin-5 induced Aβ38 down-regulation,"extracellular Aβ38; N2a-AβPP695, compound together with 100 μM Aftin-5, 18 h",down-regulated
same,IC50,extracellular Aβ38,0.112 µM
[Ca+2] [calcium],"ultrastructure of isolated mitochondria (swelling, cristae remodeling)",[5],strong swelling
C[C@H](CS)C(=O)N1CCC[C@H]1C(=O)O [captopril],effect on extracellular Aβ40 level/production,extracellular Aβ40; 18 h,no effects
same,effect on extracellular Aβ42 level/production,extracellular Aβ42; 18 h,no effects
same,effect on extracellular Aβ38 level,extracellular Aβ38; 18 h,no effects
CN(Cc1ccccc1)c1nc(N)nc2[nH]cnc12 [compound (2)],effect on extracellular Aβ42 level/production,extracellular Aβ42; 18 h,inactive
same,effect on rapamycin-induced autophagy,N2a-AβPP695 cells [4],Neither Aftin-5 nor its inactive analog compound (2) impaired rapamycin-induced autophagy
COc1cccc2c1C(=O)c1c(O)c3c(c(O)c1C2=O)C[C@@](O)(C(=O)CO)C[C@@H]3O[C@H]1C[C@H](N)[C@H](O)[C@H](C)O1 [doxorubicin],"ultrastructure of mitochondria within cells, positive control",N2a-AβPP695 cells [7]; 5 μM doxorubicin,altered the structure of cristae and induced cell death
CC(C)C[C@H](NP(=O)(O)O[C@@H]1O[C@@H](C)[C@H](O)[C@@H](O)[C@H]1O)C(=O)N[C@@H](Cc1c[nH]c2ccccc12)C(=O)O [phosphoramidon],effect on extracellular Aβ40 level/production,extracellular Aβ40; 18 h,no effects
same,effect on extracellular Aβ42 level/production,extracellular Aβ42; 18 h,no effects
same,effect on extracellular Aβ38 level,extracellular Aβ38; 18 h,no effects
C[C@H](N[C@@H](CCc1ccccc1)C(=O)O)C(=O)N1Cc2ccccc2C[C@H]1C(=O)O [quinaprilat],effect on extracellular Aβ40 level/production,extracellular Aβ40; 18 h,no effects
same,effect on extracellular Aβ42 level/production,extracellular Aβ42; 18 h,no effects
same,effect on extracellular Aβ38 level,extracellular Aβ38; 18 h,no effects
CO[C@H]1C[C@@H]2CC[C@@H](C)[C@@](O)(O2)C(=O)C(=O)N2CCCC[C@H]2C(=O)O[C@H]([C@H](C)C[C@@H]2CC[C@@H](O)[C@H](OC)C2)CC(=O)[C@H](C)/C=C(\C)[C@@H](O)[C@@H](OC)C(=O)[C@H](C)C[C@H](C)/C=C/C=C/C=C/1C [rapamycin],effect on Aftin-5 induced extracellular Aβ42 production,extracellular Aβ42,did not prevent
same,"autophagy, LC3 foci, compound alone",N2a-AβPP695 cells [4],accumulation of LC3 foci
"CC[C@H](CO)Nc1nc(NCc2ccccc2)c2ncn(C(C)C)c2n1 [roscovitine, (R)-Roscovitine]",effect on extracellular Aβ42 level/production,extracellular Aβ42; 18 h,little effect
O=C(O)CNC(=O)C(CS)Cc1ccccc1 (centres unmarked) [thiorphan],effect on extracellular Aβ40 level/production,extracellular Aβ40; 18 h,no effects
same,effect on extracellular Aβ42 level/production,extracellular Aβ42; 18 h,no effects
same,effect on extracellular Aβ38 level,extracellular Aβ38; 18 h,no effects
β-secretase inhibitor IV,effect on extracellular Aβ40 in Aftin-5 treated cells,extracellular Aβ40,inhibited production
same,effect on Aftin-5 induced extracellular Aβ42 production,extracellular Aβ42,inhibited production
